Source: PubChem BioAssay
The list is not random: actives were taken first. Their share in the collection is about 1.1%.
Diaphorase inh: diaphorase inhibition or chemical oxidation counter-screen; diaphorase resazurin-to-resorufin fluorescence, NADH, 16 min; bacterial (C. kluyveri) enzyme, not human; inhibition, % at 20 µM; actives 0.69% (n = 190,000);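 active = primary screen inhibition at 20 µM above a set limit, cut at about 50% in these data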;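 note: plate controls were DMSO with full reaction for no effect and wells lacking NADH for full effect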
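Assay system: diaphorase enzyme from Clostridium kluyveri. Quantity: enzyme working solution with 0.14 U/mL diaphorase. Schedule: reaction incubation of 16 min at room temperature. Technique: resorufin fluorescence, excitation 544 nm, emission 590 nm. Controls: No-NADH positive control and DMSO neutral control.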
G6PDH counter: L. mesenteroides G6PDH inhibition counter-screen; Purified L. mesenteroides G6PDH, diaphorase/resazurin coupled fluorescence, 45 min; inhibition, % at 5 µM; actives 0.12% (n = 200,000); AID 1020; in the data active = inhibition above about 50%
Diaph act CS: diaphorase activation or chemical reduction counter-screen. Diaphorase/resazurin coupled assay, resorufin fluorescence, 16 min; active compounds read high; 1 = vehicle wells, 0 = NADH-free wells. activation factor at 20 µM. actives 0.005% (n = 190,000). AID 1229;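 active = diaphorase activity raised at least twofold by the compound at 20 µM; inactive = activation factor below 2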
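Material: bacterial diaphorase enzyme (C. kluyveri); amount: enzyme 0.07 U/mL final; reagent: NADH substrate 0.114 mM plus resazurin dye 0.1 mM, final; doses: single compound dose of 20 µM, 1% DMSO final; timing: 16 min enzyme reaction, ambient temperature; measured by: fluorescence of resorufin, 544 nm excitation, 590 nm emission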
PMI act: activators of human phosphomannose isomerase. P34949. purified human PMI, coupled resazurin fluorescence, 20 min; active compounds read high; 1 = vehicle control, 0 substrate-free wells. AID 1214. activation factor at 20 µM. actives 0.005% (n = 190,000);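 active = activation factor of 2 or more at 20 µM, relative to plate controls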
Target sequence (P34949 whole entry, looked up): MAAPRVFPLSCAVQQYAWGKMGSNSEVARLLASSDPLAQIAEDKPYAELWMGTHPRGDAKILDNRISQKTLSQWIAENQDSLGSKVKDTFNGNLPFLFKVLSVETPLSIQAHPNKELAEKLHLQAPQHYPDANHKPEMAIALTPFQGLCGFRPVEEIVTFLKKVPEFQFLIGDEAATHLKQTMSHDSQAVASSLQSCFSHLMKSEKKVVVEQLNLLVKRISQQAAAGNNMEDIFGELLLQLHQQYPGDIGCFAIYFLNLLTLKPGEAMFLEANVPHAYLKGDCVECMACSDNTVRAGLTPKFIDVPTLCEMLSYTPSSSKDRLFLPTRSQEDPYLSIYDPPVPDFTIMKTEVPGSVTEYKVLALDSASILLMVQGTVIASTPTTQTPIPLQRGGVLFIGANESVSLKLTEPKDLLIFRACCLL
PMI act satM6P: PMI (human) activation, high substrate | coupled PMI enzyme assay, resazurin fluorescence, 20 min; active compounds read high; 1 = untreated enzyme, 0 = substrate-free blank | actives 0.34% (n = 190,000) | AID 1216 | activation factor at 20 µM;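 active = activation factor of 2 or more at 20 µM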
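Test system: human PMI in coupled enzyme assay; Input: PMI at 15 ng/mL final; Medium: HEPES buffer, pH 7.4; Schedule: 20 min incubation at room temperature; Technique: resorufin fluorescence at Ex 544/Em 590 nm; Compound: 20 µM single dose; Probe or stimulus: Near-saturating mannose-6-phosphate, 1.0 mM.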
* marks the source's active call; other numbers are inactive results.

SMILES	Diaphorase inh	G6PDH counter	Diaph act CS	PMI act	PMI act satM6P
Cc1cccc2sc(NNC(=O)c3ccc(S(=O)(=O)N4CCCC(C)C4)cc3)nc12 (stereo not drawn)	14	11	0.9	1.1	1.2
CC1=C/C(=N\OS(=O)(=O)c2ccccc2)C(C(C)C)=CC1=O	101*	40	0	0.2	0.1
COc1ccc(-n2ncc3c(=O)n(Cc4c(F)cccc4Cl)cnc32)cc1	11	-2	0.9	1	1
Cc1csc(SCC(=O)c2cc(C)n(Cc3cccs3)c2C)n1	13	1	0.9	1	1
CCOC(=O)N1CCN(CC(=O)Nc2ccc(F)c(F)c2)CC1	-16	6	1.2	1.3	1.2
COc1ccc(C(=O)N2CCN(Cc3cc(OC)c(O)c(OC)c3)CC2)cc1OC	29	55*	0.7	0.7	0.4
Cc1ccc(-n2cccc2/C=C2\C(=N)N3N=C(c4ccco4)SC3=NC2=O)cc1	56*	-2	0.4	1.1	1.2
Cc1cc(C2=NNC(=Nc3ccccc3)SC2)c(C)n1C	-14	-2	1.1	1.8	2*
Cc1cc(-c2n[nH]c(=S)n2/N=C/C=C/c2ccccc2)n[nH]1	50*	6	0.5	0.8	1
O=C1CS/C(=N\C(=O)N2c3ccccc3Sc3ccccc32)N1	70*	8	0.3	0.9	0.9
O=C(C/C=N/OCc1c(Cl)cccc1Cl)c1ccc(Cl)cc1	8	4	0.9	0.8	0.9
S=C(Nc1ccc(Nc2ccccc2)cc1)N1CCN(c2ncccn2)CC1	1	12	1	0.9	1
O=c1cc(CN2CCCc3ccccc32)nc2sccn12	7	10	0.9	1.8	2.1*
COc1ccc(C(=O)CNc2ccc3ccccc3c2)cc1	63*	24	0.4	0.2	0.2
CNc1sc(C(=O)c2ccccc2F)c(N)c1-c1nc2ccccc2s1	22	-1	0.8	1.6	2*
CCOC(=O)Cn1c(=S)[nH]c2c(oc3ccc(Cl)cc32)c1=O	44	-6	0.6	1	1.1
COc1ccccc1N1CCN(Cc2ccc(O)c3ncccc23)CC1	57*	29	0.4	0.4	0.4
CNC(=O)NC(=O)COC(=O)c1ccccc1OCc1ccccc1	4	8	1	1.1	1
CCn1c(=O)n(CC)c2cc(S(N)(=O)=O)ccc21	20	6	0.8	0.9	1
CCOc1ccc(-n2c(=S)sc3c(=O)[nH]c(SCC(=O)N4CCC(C)CC4)nc32)cc1	62*	0	0.4	0.9	1.1
Nc1ccc2[nH]ncc2c1	58*	45	0.4	0.5	0.5
CCOC(=O)C(=O)NNc1cccc(C)c1C	6	0	0.9	1.6	2.2*
COc1ccccc1NC(C)=O	18	10	0.8	0.9	0.9
NC(=O)/C(=N\O)c1ccccc1	10	2	0.9	1	1
COc1ccc(-n2cc(C#N)c(=O)[nH]c2=O)cc1	2	26	1	1.1	1
SMILES	Diaphorase inh	G6PDH counter	Diaph act CS	PMI act	PMI act satM6P
COc1ccc2o/c(=N/NC(=O)c3cccs3)c(C(N)=O)cc2c1	19	9	0.8	1	0.8
Cc1c(NC(=S)N/N=C\c2ccccc2O)c(=O)n(-c2ccccc2)n1C	4	11	1	1.1	1.3
COc1ccc(Br)cc1C(=O)Nc1ccc(C(=O)O)cc1	92*	4	0.1	1.1	1.1
Cc1[nH]n(-c2ccccc2)c(=O)c1/C=N/NC(=O)COc1ccccc1[N+](=O)[O-]	53*	-1	0.5	0.9	0.4
COc1ccc(CC(=O)OCC(=O)NCCc2ccccc2)cc1OC	10	0	0.9	0.9	1
CC(C)c1ccc(/C=N/Nc2cc(N3CCOCC3)nc(N3CCOCC3)n2)cc1	63*	24	0.4	0.2	0.3
CCOC(=O)c1ccc(NC(=O)c2c(NC(=O)CCC(=O)O)sc3c2CCCCC3)cc1	21	-1	0.8	1.4	1.9
CCc1nc2c(c(=O)c3ccccc3n2C)c(=O)n1-c1ccc(F)cc1	74*	-1	0.3	0.9	0.9
COc1ccc(/C=N/Nc2nc(N3CCCC3)nc(N3CCCC3)n2)cc1O	6	10	0.9	1.1	1.1
Cc1ccc(C(=O)C2CCOC(C)(C)C2)cc1 (stereo not drawn)	20	7	0.8	0.9	0.9
Cc1ccc(C(=O)NC(=S)NNC(=O)CCN2CCOCC2)cc1	67*	-7	0.3	0.6	0.5
CC(=O)N1CCC2(CC1)NC(=O)N(c1ccccc1)N2	22	11	0.8	1.6	2.4*
CCOC(=O)c1ccc(NC(=O)c2ccc(C)c(S(=O)(=O)N3CCOCC3)c2)cc1	30	-1	0.7	0.9	1
C=CCSC1=N/C(=C\c2cc(OCC)c(OC(C)=O)c([N+](=O)[O-])c2)C(=O)S1	57*	0	0.4	0.7	0.6
O=C(N/N=C/c1ccc(-c2ccccc2[N+](=O)[O-])o1)[C@H]1C[C@@H]1c1ccccc1	52*	13	0.5	0.6	0.4
Cc1nn(-c2ccccc2)c(C)c1/C=N/n1c(-c2ccncc2)n[nH]c1=S	80*	1	0.2	0.9	0.9
COc1cccc(/C=C/C(=O)OCC(=O)N2c3ccccc3NC(=O)C2(C)C)c1	10	8	0.9	0.9	1
CSc1cccc(-n2cc(-c3ccc4c(c3)OCO4)[nH]c2=O)c1	28	12	0.7	1.5	2.1*
CCOC(=O)C1CCCN(Cc2cc(OC)c(O)c(OC)c2)C1 (stereo not drawn)	22	-41	0.8	0.8	0.8
COc1ccc2c(c1)CCc1sc(NC(=O)c3ccco3)nc1-2	55*	16	0.5	0.7	0.4
Nn1c(=O)[nH]c2ccccc2c1=O	-12	7	1.1	1.1	1.1
CCN(CC)c1nc2c3c(nc4c(c3c1C#N)CC(=O)N4c1ccc(Cl)cc1)NC(C)=N2	58*	-24	0.4	0.7	0.7
CC1=C(C)C(=O)C(CCCCC#CCCCC#CCO)=C(C)C1=O	44	57*	0.6	1.1	0.8
CC(C)c1nc2sc3c(NCc4ccco4)ncnc3c2c2c1COC(C)(C)C2	104*	13	0	0.9	0.9
C=C(C)CN(CC)c1nc(N)c2c(N)nc3c(c2c1C#N)CC(=O)N3C12CC3CC(CC(C3)C1)C2	20	4	0.8	1	1
COc1ccc(NC(=O)c2cc3cccc(OC)c3oc2=Nc2ccc(C(=O)O)cc2)cc1OC	78*	-2	0.2	0.9	0.9
